Reference: publication PMC4690987 (Journal of Medicinal Chemistry, 2015)

Tests used:
HIV-1 NL4-3 strain = assay: Antiviral assay in HIV-1 infected TZM-bl cells; type: cell-based; settings: for SI HIV-1 strain NL4-3: CC50 value/IC50 value; for antiviral or cytotoxic activity: HIV-1 NL4-3
Summary of the method: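 TZM-bl cells (HeLa expressing CD4 and CCR5, with LTR-driven luciferase and β-galactosidase) were seeded at 1 ×10^4 cells/well in DMEM/10% FBS and left to adhere overnight. Cells were infected with HIV-1 NL4-3 or BaL at MOI 0.5, treated with serial dilutions of test compound, and incubated at 37 °C for 48 h. IC50 was taken as 50% inhibition of LTR-luciferase signal. CC50 came from parallel MTT on mock-infected cells. SI = CC50/IC50.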

Cytotoxicity assay = type: cell-based; settings: human, uninfected (mock-infected) TZM-bl cells
Summary of the method: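 Run in parallel with the antiviral assay, under the same conditions but on uninfected TZM-bl cells (1 ×10^4 cells/well, seeded overnight, test compound in serial dilution, 37 °C, 48 h). Viability was read by MTT absorbance. CC50 was the concentration that reduced absorbance of mock-infected cells by 50%.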

[1] = cited from earlier work
LTR-IV G4 [2] = assay: SPR analysis; set-up: species or system HIV-1; settings: read-out: KD LTR-IV G4 (SPR); 25 °C, HEPES-KCl buffer, 1:1 binding model
Summary of the method: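 5′-biotinylated oligonucleotides folded (95 °C for 5 min, cooled to room temperature), diluted to 30 nM and captured on a streptavidin chip to about 500 RU, with an empty reference cell. Running buffer was 0.01 M HEPES pH 7.4, 0.2 M KCl, 3 mM EDTA. Test compound run at 25–200 nM, 30 μL/min, with 280 s contact and 360 s dissociation. Surface regenerated with 10 mM glycine pH 2.0. Sensorgrams buffer-corrected and fitted to a 1:1 model. At least two independent runs, χ2 below 0.2.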

LTR-IV G4 [3] = assay: FRET melting assay; type: binding, HIV-1; settings: for stabilization (ΔTm, FRET) at 4-fold c-exNDI:DNA molar ratio: 25 °C is the maximum increase measurable, data not shown
Summary of the method: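 Oligonucleotide labelled with FAM at the 5′ end and TAMRA at the 3′ end, 0.25 μM, folded in lithium cacodylate buffer with 100 mM potassium, plus equimolar test compound. After equilibration at 4 °C, FAM emission was followed from 30 to 95 °C at 1 °C/min. Profiles were normalized, and Tm was the temperature at 0.5 normalized fluorescence.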

HIV-1 NL4-3 = assay: HIV-1 entry assay; type: cell-based; settings: TZM-bl cells, virus production at 31 h pi; 2 50–100 nM, AZT 0.5 μg/mL, DS 100 μg/mL
Summary of the method: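 TZM-bl cells (HeLa stably expressing CD4, CCR5 and HIV-1 LTR-driven luciferase) were grown in DMEM/10% FBS. Cells were seeded at 1 × 10^4 per well and allowed to adhere overnight, then infected with HIV-1 NL4-3 at MOI 0.5 and kept at 37 °C. Test compound or reference agents were added at 0, 1 or 2 h pi. At 31 h cells were PBS-washed and virus production was read as LTR-luciferase RLU.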

| Molecule | SI HIV-1 strain NL4-3 (HIV-1 NL4-3 strain) | CC50 (Cytotoxicity assay) | pKa of the (CH2)3NHMe2+ moieties [1] | Kd (LTR-IV G4 [2]) | stabilization (ΔTm, FRET) at 4-fold c-exNDI:DNA molar ratio (LTR-IV G4 [3]) | difference in stabilization of LTR-IV G4s vs hTel G4 (LTR-IV G4 [3]; FRET, equimolar amounts) | antiviral or cytotoxic activity (HIV-1 NL4-3 strain) | antiviral activity as a function of time of addition (0, 1, 2 h pi) (HIV-1 NL4-3) |
| --- | --- | --- | --- | --- | --- | --- | --- | --- |
| CN(C)CCCn1c(=O)c2ccc3c(=O)n(CCCN(C)C)c(=O)c4c5[nH]c6cc(C(=O)O)ccc6[nH]c5c(c1=O)c2c34 [Compound 6] | >5 | > 5000 nM | > 8.1 |  |  |  |  |  |
| CN(C)CCCn1c(=O)c2cc(Br)c3c(=O)n(CCCN(C)C)c(=O)c4c5[nH]c6ccc(C(=O)O)cc6[nH]c5c(c1=O)c2c34 [Compound 7] | >6 | > 5000 nM | > 8.1 | 21.6 nM |  |  |  |  |
| CN(C)CCCn1c(=O)c2cc(Br)c3c(=O)n(CCCN(C)C)c(=O)c4c5[nH]c6ncccc6[nH]c5c(c1=O)c2c34 [Compound 8] | 7.2 | 458 ± 54 nM |  |  |  |  |  |  |
| CN(C)CCCNc1cc2c(=O)n(CCCN(C)C)c(=O)c3c4[nH]c5ccccc5[nH]c4c4c(=O)n(CCCN(C)C)c(=O)c1c4c23 [Compound 9] | 2.2 | 1760 ± 62.5 nM |  |  |  |  |  |  |
| C[N+](C)(C)CCCn1c(=O)c2ccc3c(=O)n(CCC[N+](C)(C)C)c(=O)c4c5[nH]c6ccccc6[nH]c5c(c1=O)c2c34.[I-].[I-] [Compound 10] |  | > 5000 nM |  | 1.7 nM | above 25 °C | ≥ 6 °C | did not display any antiviral or cytotoxic activity |  |
| C[N+](C)(C)CCCn1c(=O)c2cc(Br)c3c(=O)n(CCC[N+](C)(C)C)c(=O)c4c5[nH]c6ccccc6[nH]c5c(c1=O)c2c34.[I-].[I-] [Compound 11] |  | > 5000 nM |  | 12.9 nM | above 25 °C |  | did not display any antiviral or cytotoxic activity |  |
| dextran sulfate [DS] |  |  |  |  |  |  |  | exhibited antiviral effect only when added at 0 h pi |
